Assay results from the EternaBench riboswitch data.

Tested on: MS2 coat protein
Assay: apparent Kd, MS2 coat protein; higher = weaker binding; RNA-MaP array; FMN 200 µM where present
Procedure, shortened: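 Binding was read on Illumina sequencing-chip clusters where stalled E. coli RNA polymerase had transcribed each design. A titration of SNAP-549-labelled MS2 coat protein began at 0.7 or 1.5 nM and doubled to 3 µM, once without ligand and once with constant ligand, in 100 mM Tris-HCl pH 7.5, 80 mM KCl, 4 mM MgCl2, BSA, DTT, yeast tRNA and Tween-20. The apparent Kd is the median of filtered per-cluster binding-curve fits, based on green signal normalised to red-channel RNA signal and control-cluster median Fmax.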

[1] = designed as: OFF switch for flavin mononucleotide, no ligand
[2] = ligand present: flavin mononucleotide, designed as: OFF switch for flavin mononucleotide
[3] = designed as: ON switch for flavin mononucleotide, no ligand
[4] = ligand present: flavin mononucleotide, designed as: ON switch for flavin mononucleotide

Sequence | apparent Kd [1] | apparent Kd [2] | apparent Kd [3] | apparent Kd [4]
GUUAAGGUAGGAUAUACGAUAAUAUAGGGUAGAUAUAUAACACAUGAGGAUCACCCAUGUAGAAGGACCAAUUG | 30.2 nM | 85.7 nM | – | –
AAGUGUGGAUGAGGAUAUCAGCUGUAACUGACGUCGACAUGAGGAUCACCCAUGUUGCUAAAGGGUGAGAAGGCAUUUGCGCAA | – | – | 481 nM | 53.8 nM
AUCGUGAGUAAGGAUAUCACGCGACCCUUUCGGUGAGAAGGUGCCACAUGAGGAUCACCCAUGUGGGUCGUCGC | 15.6 nM | 15.9 nM | – | –
AAUGAGCAGUAGAAGGCAUGUCUACGGACAUGAGGAUCACCCAUGUUGUGAAUCCGAAAGGAGCAUGAGGAUAUACUGCUCUAA | – | – | 70.7 nM | 14.7 nM
AGUCGGAGCAGAGGAUAUACAUGAGGAUCACCCAUGUAAAUGGAAUAAGCCUGGAAACAGGCAAUGUAGAAGGCUGCUCCGACA | 75 nM | 716 nM | – | –
UGGUCCUGAGGAUAUGCACCUCAAGUUAUCGUUCACCAUGCACAUGAGGAUCACCCAUGUAGAAGGUAGGAUCG | 18.8 nM | 16.6 nM | – | –
AGCGGCGCAGACCACCGCAAAACCAGAAGGACAUGAGGAUCACCCAUGUAACAAAACAGGGCAAUGUAGGAUAUGGCAAACCCA | 11.1 nM | 12.6 nM | – | –
GCUGACGAUGUAGGAUAUCUCGACGAUAAGUCGAGAGAAGGACAUGAGGAUCACCCAUGUAAAACUCCGUCAGCGAGGAAACUC | 16.3 nM | 17.8 nM | – | –
GGCCCGGGAGGAUAUACAUGAGGAUCACCCAUGUGCUUGAGCUUGAUCGAGUUCGAGUGUAGAAGGCCCGGGCC | 14 nM | 21.8 nM | – | –
GUGUGAUUAAGAGGAUAUAUACAACAUGAGGAUCACCCAUGUACCCGUGUAGUAGAAGGUUUGUUUUUAUAUAAUAUUAUAAUU | – | – | 29.9 nM | 24.8 nM
CACAUUUUAACAGGAUAUGUAAGGUUGUUUAUUAUUGCAUUUACAAUUAUUACAGAAGGGUUAUACAUGAGGAUCACCCAUGUG | – | – | 15.3 nM | 15.5 nM
AAAAAACAUGAGGAUCACCCAUGUCAAAAGACGUGAGGAUAUGUACAGACUUCGGUCUGUACAGAAGGCACGAAAA | – | – | 25.4 nM | 21.2 nM
CGAUGACACAGUCAUCCAAUACGAACAUGAGGAUCACCCAUGUAGGAUAUGGUACUCACAGAGUAGCAGAAGGACAUGUGCCUU | 72.8 nM | 158 nM | – | –
CGGCGUAGCGUAAGGAUAUCGCGCGGUGUAAUUGUUGAGAAGGUACAUGAGGAUCACCCAUGUGGUCAGCCGGC | 40 nM | 40 nM | – | –
AGCUAGUCAGGAUAUACGAACACCUCAAAAGAGGUGAAGGGACAUGAGGAUCACCCAUGUAGAAGGGACUAGCA | 33.1 nM | 112 nM | – | –
GAAUAUUCGUUGUACAUGAGGAUCACCCAUGUGUCUUUACAUGAGGAUAUGGAUUCUAAUUGGAUCCAGAAGGCAUGAAUAUUC | – | – | 154 nM | 53.1 nM
GUCGGAAACGACAAAAGUACCGGAGCAGAAGGCAUGUCAUAAGACAUGAGGAUCACCCAUGUGCAUGAGGAUAUGCUCCGGUAC | – | – | 5.45 nM | 4.68 nM
GAGCUAUGAGGAUAUGCAUAGAUACGGAUUCGUGUAGUACUACAUGAGGAUCACCCAUGUAGAAGGCGUGGCAG | 14.3 nM | 15.9 nM | – | –
ACAUGAGGAUCACCCAUGUGAUGAUCUUCCAUGUCAUAUUUCAGAAGGCUCGCAUGUUUGAUGAGAGAGGAUAUGGAAUAUGCG | 790 nM | 368 nM | – | –

Sequence | apparent Kd [1] | apparent Kd [2] | apparent Kd [3] | apparent Kd [4]
GGCGGAGACGUUAACAUGAGGAUCACCCAUGUCGAAGGAGAUGAGGAUAUCGCACACGAUGUGUGUGAGAAGGCAUGGUCUGCC | – | – | 67.4 nM | 15.4 nM
GUAAAUCAUGUAGGAUAUGCAUGGCGAAGCUACGCAGAAGGACAUGAGGAUCACCCAUGUCUGUCCGUCUGCGUACAGACGGAC | 25.6 nM | 170 nM | – | –
AAGAUGCGGAUAGGAUAUGGAAAGAAGGAAAGACCAGAAGGAUUGGUCAUAUAACAUGAGGAUCACCCAUGUAUAUGUUGUGAA | 17.8 nM | 17.7 nM | – | –
AAUUAUUUUUGAGGAUAUGGUGGUGAAACACCACCAGAAGGCGGAAUAAACAUGAGGAUCACCCAUGUGAGCCUGAUGCUUAUG | 21.3 nM | 40.5 nM | – | –
AAGAAACAUGAGGAUCACCCAUGUCAGGAUAUCUCGAAAAGCAUAGAAAUAUGCGAAGAGAGAAGGGACAAGAA | 65 nM | 57 nM | – | –
GCGUAUAUAAGAUUUAUAAAACAGUCAGAAGGUGAUAAGACGACAUGAGGAUCACCCAUGUAAUUCAAGGAUAUGAUAAUGCGC | – | – | 56.3 nM | 15.4 nM
GGAUCGAGUGUGAGGAUAUGCUGGUCCUUGGAUCAGCAGAAGGCACAUGAGGAUCACCCAUGUGAAAACGGUCC | 26.6 nM | 189 nM | – | –
GCUUAGUAAGGAUAUUCACCGAUAAACAUGAGGAUCACCCAUGUCAUGUACCGUCGCCCGGAAGAAGGUACAGGCU | 49.6 nM | 44.9 nM | – | –
AAUAUGUUGCAGAAGGCUAUAUUUUUUUAGUACCUCAUGACAUGAGGAUCACCCAUGUUUUUGUUGGAGGAUAUGCAAUAUAUU | 8.07 nM | 7.56 nM | – | –
AAAACAUGAGGAUCACCCAUGUAAAGAUCGGUUAAUUGUUGUGAGGAUAUACUAAAUUUUAGGUUGUAGAAGGCACUGGGUACA | – | – | 43.1 nM | 54.9 nM
AAAAGACAUGAGGAUCACCCAUGUAAAAACAUAGGAGGAUAUGUCUGGAAACUAGACUGGACAGAAGGCCUUUGUC | – | – | 33.3 nM | 25 nM
AAGAGACAUCAGAAGGGAGCCCGAAAGCGCAGCUCAGGAUAUGAGAUCUUAUGUAGUACGACAUGAGGAUCACCCAUGUCCGCG | – | – | 74.3 nM | 10.2 nM
AAAACAUGAGGAUCACCCAUGUAAUGAUCGGUUGAUGAAAGUGAGGAUAUACAAAAUUUUAUGGAGUAGAAGGCACUGGGUUCA | – | – | 31.4 nM | 31.9 nM
AGGAAGUGAGGAUAUGCAGUGGCUUGUAGACGCAAGCACUUGUAGAAGGCACAUGAGGAUCACCCAUGUUUAAA | 30.8 nM | 37.3 nM | – | –
UACGUACAGAAGAACUCCGGGUCCAGAAGGGACAUGAGGAUCACCCAUGUACCGUUGAUUGCUUGUCAGGAUAUGGACCCGGCC | 6.67 nM | 28 nM | – | –
UAUUAGUUAGGAUAUACAUGAGGAUCACCCAUGUCACGGGUCCACUUGUCCUAUGCGUGUAGAAGGAGCGACCC | 19.5 nM | 20.8 nM | – | –
GUCACUAGAGGAUAUACAAUGGUAUAUGAUCCUAGAGACAUACAUGAGGAUCACCCAUGUAGAAGGCUAGUAUU | 64.6 nM | 43.5 nM | – | –
UUUUUACAUGAGGAUCACCCAUGUCAGGAUAUGUUUAUAUUUUAUUAUUUUAUUUUUUACAGAAGGGACUAUUA | 136 nM | 66.6 nM | – | –
UGUUUUCAUGUAGGAUAUGCUUGUCGUAGAUACGCAGAAGGACAUGAGGAUCACCCAUGUUAAUGCGACAGAGUUUAGAUUCUU | 17.5 nM | 31.9 nM | – | –

Sequence | apparent Kd [1] | apparent Kd [2] | apparent Kd [3] | apparent Kd [4]
AGUCGGUUCUUUUAACAUGAGGAUCACCCAUGUAUUUGCAACUAGGAUAUCGAUAAUUAUUUCGUCGAGAAGGAGUAUACAUAA | 24.2 nM | 38.5 nM | – | –
GAUAGGACAGAGAAGGUACGUGCUAGAGAUACUAGCAAAAUUACCUCACAUGAGGAUCACCCAUGUAAGGAUAUCUGUCCUAUC | 4.82 nM | 5.54 nM | – | –
AGCGAGCUAGGAUAUACAUGAGGAUCACCCAUGUCUUUUUAGUACUACGGUGGAAGAUGUAGAAGGAGUGAGAA | 95.1 nM | 68.3 nM | – | –
AAUAAGUGAGGAUAUACGAAAUAAAUAAAUAAAUAAAUAAAGUAGAAGGCACAUGAGGAUCACCCAUGUAAUAA | 34.6 nM | 29 nM | – | –
UGUUGUAUUACAGGAUAUCUAUGAUUUUGAUUUAGAGAAGGGUAUUCACAUGAGGAUCACCCAUGUAUAUACGAGGAAGUUGUG | – | – | 51.2 nM | 54.4 nM
GUCGGAAACGACAAAAGUAGCAUACGAGAAGGCUGAUCCACGACAUGAGGAUCACCCAUGUAGUUAGAGGAUAUUGGAUGCUAC | – | – | 61.6 nM | 12.9 nM
ACUAAACGAGGAUAUACUGACAGGCCUCAGACAUACAUCAAACAUGAGGAUCACCCAUGUAGAAGGCGUAAACU | 37.2 nM | 36.7 nM | – | –
UUUUCACAUGAGGAUCACCCAUGUGAGGAUAUGGUUUCGCUGGCCGUAGCCAGUGGAACCAGAAGGCGCGUGAU | 60.7 nM | 66.4 nM | – | –
UUUAUGUCAGGAUAUGAGGAGUAGAACAAUAGUACUACUCCUCAGAAGGGACAUGAGGAUCACCCAUGUUCCUC | 20.7 nM | 91.9 nM | – | –
UGCGUGGUCACAGGAUAUGCAAGAUAAACUUUAGCAGAAGGGUGAUCAAUUAGCUCAAUACCACAUGAGGAUCACCCAUGUCUA | – | – | 62.9 nM | 314 nM
AUGCUAGUGUGAGGAUAUUAACAUGAGGAUCACCCAUGUUGGAAGUACACGACAUGAGGUACAUUUAAGAAGGUACAUUAGCAU | 145 nM | 161 nM | – | –
UUUACGAAAGUCGAACGAUGUAGCAGAAGGACAUGAGGAUCACCCAUGUCAGCUGUAACAGCCAUGUAGGAUAUGCUACAUUUU | 5.37 nM | 6.12 nM | – | –
AAAGACUAAGGAUAUACAUGAGGAUCACCCAUGUCUACCCACAUGCUGGUAUCAACCUGUAGAAGGUAGUUCAA | 27.8 nM | 85.9 nM | – | –
AACAUGUGAGGAUAUGUCACAUGGCUCUUCGGAGCAAGAUGACAGAAGGCACAUGAGGAUCACCCAUGUGCAUC | 13.8 nM | 22.6 nM | – | –
GUUGUGUAUGUAGGAUAUGCGAAGCAAAGCUUCGCAGAAGGACAUGAGGAUCACCCAUGUAUUGCGGUCUGCGUUCAGAUCGCU | 43.5 nM | 181 nM | – | –
UUGUGCAAAGGAUAUACGUCCGACCUCGUGGAACUGAGAAUACAUGAGGAUCACCCAUGUAGAAGGUUGCCGAG | 11.7 nM | 15.1 nM | – | –
GCAGGUUAAGUCAGGAUAUACCUAUGGAUACAUAGGUAGAAGGGACAUGAGGAUCACCCAUGUGGCUCACCUGC | 24.2 nM | 40.2 nM | – | –
GUCUUGUCAGGAUAUCUUACAUAACAAUCGUAGUUACAAUUGGAGAAGGGACAUGAGGAUCACCCAUGUUAGCG | 32.9 nM | 36 nM | – | –
